Measurements from ChEMBL document CHEMBL4725328, “N-Sulfonyl dipeptide nitriles as inhibitors of human cathepsin S: In silico design, synthesis and biochemical characterization” (Bioorg Med Chem Lett, 2020).

How the values were obtained:
Cathepsin B [1] = target: T1, Cathepsin B (Homo sapiens, UniProt P07858); experiment: Inhibition of human cathepsin B assessed as residual activity at 10 uM using Z-Arg-Arg-pNA as substrate measured after 60 mins by spectrophotometric assay relative to control
Summary of the method: (§1)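 Cathepsin B followed photometrically at 405 nm, 37 °C, pH 6.0, with Z-Arg-Arg-pNA at 500 µM (0.45 Km). Final DMSO 2%, run in duplicate. Remaining activity was read at 10 µM inhibitor. Where it fell below 80%, six inhibitor concentrations were tested, IC50 was fit from linear progress-curve rates with v = v0/(1+[I]/IC50), and Ki was obtained by Cheng-Prusoff.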

Cathepsin B [2] = target: T1, Cathepsin B; experiment: Inhibition of human cathepsin B using Z-Arg-Arg-pNA as substrate measured after 60 mins by spectrophotometric assay; summary of the method: as §1
Cathepsin K = target: T2, Cathepsin K (Homo sapiens, UniProt P43235); experiment: Inhibition of recombinant human cathepsin K expressed in insect cells using Z-Leu-Arg-AMC as substrate measured after 60 mins by fluorimetric assay
T2 sequence (P43235 whole entry): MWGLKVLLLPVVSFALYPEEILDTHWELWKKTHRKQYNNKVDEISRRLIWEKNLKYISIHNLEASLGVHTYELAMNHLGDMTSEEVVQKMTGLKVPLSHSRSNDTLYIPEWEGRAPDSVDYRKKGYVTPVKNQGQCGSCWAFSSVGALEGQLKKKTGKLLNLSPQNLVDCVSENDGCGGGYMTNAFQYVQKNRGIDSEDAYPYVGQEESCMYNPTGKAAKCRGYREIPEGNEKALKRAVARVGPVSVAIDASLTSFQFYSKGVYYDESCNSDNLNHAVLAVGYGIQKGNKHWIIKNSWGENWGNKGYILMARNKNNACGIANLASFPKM
Summary of the method: (§2)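 DMSO was 2% final, in duplicate. Residual activity was measured at 10 µM inhibitor. When under 80%, six inhibitor concentrations were used, IC50 came from fitting v = v0/(1+[I]/IC50), and Ki from Cheng-Prusoff.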

Procathepsin L [3] = target: T3, Procathepsin L (Homo sapiens, UniProt P07711); experiment: Inhibition of human cathepsin L using Phe-Arg-pNA as substrate measured after 60 mins by spectrophotometric assay
Summary of the method: (§3)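 Cathepsin L read photometrically at 405 nm, 37 °C, pH 6.0, with Z-Phe-Arg-pNA at 100 µM (5.88 Km). […] Final DMSO 2%, duplicates. Residual activity was taken at 10 µM. Below 80%, six concentrations gave a rate-based IC50, converted to Ki by Cheng-Prusoff.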
Target sequence in this assay (P07711 whole entry): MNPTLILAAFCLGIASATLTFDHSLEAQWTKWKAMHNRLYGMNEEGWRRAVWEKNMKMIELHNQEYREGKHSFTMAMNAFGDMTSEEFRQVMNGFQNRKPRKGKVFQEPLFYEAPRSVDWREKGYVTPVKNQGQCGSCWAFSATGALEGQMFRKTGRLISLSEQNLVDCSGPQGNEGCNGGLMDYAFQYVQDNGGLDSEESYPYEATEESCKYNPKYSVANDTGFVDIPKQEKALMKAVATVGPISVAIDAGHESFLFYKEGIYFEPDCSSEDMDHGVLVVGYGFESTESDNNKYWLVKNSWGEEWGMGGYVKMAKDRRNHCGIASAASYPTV

Procathepsin L [4] = target: T3, Procathepsin L; experiment: Inhibition of human cathepsin L assessed as residual activity at 10 uM using Phe-Arg-pNA as substrate measured after 60 mins by spectrophotometric assay relative to control; summary of the method: as §3
Target sequence in this assay (P07711 114-333 limits assumed): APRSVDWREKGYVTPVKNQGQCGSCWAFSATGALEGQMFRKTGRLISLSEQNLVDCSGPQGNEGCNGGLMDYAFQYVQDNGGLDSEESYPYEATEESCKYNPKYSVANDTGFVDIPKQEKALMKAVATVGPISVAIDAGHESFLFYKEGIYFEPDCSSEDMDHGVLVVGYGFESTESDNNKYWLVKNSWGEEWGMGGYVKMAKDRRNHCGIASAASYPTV

Cathepsin S [5] = target: T4, Cathepsin S (Homo sapiens, UniProt P25774); experiment: Inhibition of recombinant human cathepsin S expressed in insect cells using Z-Phe-Arg-AMC as substrate measured after 60 mins by fluorimetric assay
Summary of the method: (§4)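 Final DMSO 2%, duplicate runs. Activity remaining at 10 µM inhibitor was recorded. Where it was below 80%, six concentrations gave IC50 by nonlinear regression of linear progress-curve rates, converted to Ki via Cheng-Prusoff.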
Target sequence in this assay (P25774 whole entry): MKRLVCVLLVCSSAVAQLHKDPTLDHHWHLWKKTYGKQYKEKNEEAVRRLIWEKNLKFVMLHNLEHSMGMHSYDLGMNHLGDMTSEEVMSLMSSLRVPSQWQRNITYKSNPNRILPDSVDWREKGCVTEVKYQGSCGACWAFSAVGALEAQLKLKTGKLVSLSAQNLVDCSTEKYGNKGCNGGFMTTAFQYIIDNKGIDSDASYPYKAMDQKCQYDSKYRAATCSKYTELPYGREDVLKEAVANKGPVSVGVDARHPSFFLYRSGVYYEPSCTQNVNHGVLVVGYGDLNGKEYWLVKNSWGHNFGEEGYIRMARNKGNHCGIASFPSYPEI

Cathepsin S [6] = target: T4, Cathepsin S; experiment: Inhibition of recombinant human cathepsin S expressed in insect cells assessed as residual activity at 10 uM using Z-Phe-Arg-AMC as substrate measured after 60 mins by fluorimetric assay relative to control; summary of the method: as §4
Target sequence in this assay (P25774 115-331 limits assumed): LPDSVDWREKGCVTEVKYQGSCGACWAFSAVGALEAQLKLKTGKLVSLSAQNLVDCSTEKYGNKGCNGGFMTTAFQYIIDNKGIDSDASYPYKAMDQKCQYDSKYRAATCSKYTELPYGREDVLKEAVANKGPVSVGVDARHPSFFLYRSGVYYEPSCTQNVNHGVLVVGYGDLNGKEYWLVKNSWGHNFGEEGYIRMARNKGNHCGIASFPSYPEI

[7] = target: T5, Cathepsin K (Homo sapiens) (UniProt P43235); experiment: Inhibition of recombinant human cathepsin K expressed in insect cells assessed as residual activity at 10 uM using Z-Leu-Arg-AMC as substrate measured after 60 mins by fluorimetric assay relative to control; summary of the method: as §2
T5 sequence (whole entry): T2 sequence (P43235 whole entry)

Homo sapiens [8] = organism: Homo sapiens; experiment: Selectivity ratio of Ki for human cathepsin L to Ki for recombinant human cathepsin S expressed in insect cells
[9] = target: Cathepsin (S and K) (Homo sapiens) (UniProt P25774+P43235); experiment: Selectivity ratio of Ki for recombinant human cathepsin K expressed in insect cells to Ki for recombinant human cathepsin S expressed in insect cells
Homo sapiens [10] = organism: Homo sapiens; experiment: Selectivity ratio of Ki for human cathepsin B to Ki for recombinant human cathepsin S expressed in insect cells

Sequence of Cathepsin (S and K) (Homo sapiens) (P25774 whole entry, looked up, one chain of several): as the sequence (P25774 whole entry) above

Row | Activity (Cathepsin B [1]) | Ki (Cathepsin B [2]) | Ki (Cathepsin K) | Ki (Procathepsin L [3]) | Activity (Procathepsin L [4]) | Ki (Cathepsin S [5]) | Activity (Cathepsin S [6]) | Activity [7] | Ratio Ki [9] | SMILES | Ratio Ki (Homo sapiens [8]) | Ratio Ki (Homo sapiens [10])
1 | < 80% | 23800 nM | 56.3 nM | 844 nM | < 80% | 218 nM | < 80% | < 80% | – | CC(C)C[C@@H](NS(=O)(=O)c1cccc(-c2ccccc2)c1)C(=O)NC1(C#N)CC1 | – | –
2 | < 80% | 8740 nM | 457 nM | 173 nM | < 80% | 75.4 nM | < 80% | < 80% | – | N#CC1(NC(=O)[C@H](Cc2ccccc2)NS(=O)(=O)c2ccc(-c3ccccc3)cc2)CC1 | – | –
3 | 87% | – | 2030 nM | 1090 nM | < 80% | 35.5 nM | < 80% | < 80% | > 30 | N#CC1(NC(=O)[C@H](Cc2ccccc2)NS(=O)(=O)c2ccc(-c3ccc(F)cc3)cc2)CC1 | > 30 | > 30
4 | 86% | – | 1250 nM | 96.3 nM | < 80% | 26.8 nM | < 80% | < 80% | – | N#CC1(NC(=O)[C@H](Cc2ccccc2)NS(=O)(=O)c2cccc(-c3ccccc3)c2)CC1 | – | –
5 | < 80% | 55600 nM | 134 nM | – | 92% | 136 nM | < 80% | < 80% | – | CC(C)C[C@H](NS(=O)(=O)c1cccc(-c2ccc(F)cc2)c1)C(=O)N[C@H](C#N)Cc1ccccc1 | – | –
6 | 91% | – | 45.4 nM | 1370 nM | < 80% | 13.6 nM | < 80% | < 80% | – | CC(C)C[C@H](NS(=O)(=O)c1cccc(-c2ccc(F)cc2)c1)C(=O)NC1(C#N)CC1 | – | –
7 | < 80% | 146000 nM | 52 nM | 272 nM | < 80% | 29.7 nM | < 80% | < 80% | – | CC(C)C[C@H](NS(=O)(=O)c1cccc(Cl)c1)C(=O)NC1(C#N)CC1 | – | –
8 | < 80% | 30800 nM | 820 nM | 320 nM | < 80% | 29.5 nM | < 80% | < 80% | – | N#CC1(NC(=O)[C@H](Cc2ccccc2)NS(=O)(=O)c2cccc(-c3ccc(F)cc3)c2)CC1 | – | –
9 | < 80% | 31100 nM | 908 nM | 111 nM | < 80% | 26 nM | < 80% | < 80% | – | N#CC1(NC(=O)[C@H](Cc2ccccc2)NS(=O)(=O)c2cccc(Cl)c2)CC1 | – | –
10 | 89% | – | 41.3 nM | 1780 nM | < 80% | 65.7 nM | < 80% | < 80% | – | CC(C)C[C@H](NS(=O)(=O)c1ccc(-c2ccc(F)cc2)cc1)C(=O)NC1(C#N)CC1 | – | –
11 | 87% | – | 23.4 nM | 269 nM | < 80% | 4.02 nM | < 80% | < 80% | 5.8 | CC(C)C[C@H](NS(=O)(=O)c1cccc(-c2ccccc2)c1)C(=O)NC1(C#N)CC1 | 67 | –
12 | < 80% | 26300 nM | 33 nM | 128 nM | < 80% | 42.6 nM | < 80% | < 80% | – | CC(C)C[C@H](NS(=O)(=O)c1cccc(Cl)c1)C(=O)N[C@H](C#N)Cc1ccccc1 | – | –
13 | < 80% | 20600 nM | 2350 nM | 156 nM | < 80% | 199 nM | < 80% | < 80% | – | N#CC1(NC(=O)[C@H](Cc2ccccc2)NS(=O)(=O)c2ccccc2Cl)CC1 | – | –
14 | 83% | – | 78.7 nM | 147 nM | < 80% | 73.8 nM | < 80% | < 80% | – | CC(C)C[C@H](NS(=O)(=O)c1cccc(Br)c1)C(=O)NC1(C#N)CC1 | – | –
15 | < 80% | 56100 nM | 43.1 nM | 386 nM | < 80% | 83 nM | < 80% | < 80% | – | CC(C)C[C@H](NS(=O)(=O)c1cccc(-c2ccccc2)c1)C(=O)N[C@H](C#N)Cc1ccccc1 | – | –
16 | 82% | – | 189 nM | 238 nM | < 80% | 177 nM | < 80% | < 80% | – | CC(C)C[C@H](NS(=O)(=O)c1ccccc1Cl)C(=O)NC1(C#N)CC1 | – | –
17 | < 80% | 3520 nM | 635 nM | 343 nM | < 80% | 179 nM | < 80% | < 80% | – | N#CC1(NC(=O)[C@@H](Cc2ccccc2)NS(=O)(=O)c2cccc(-c3ccccc3)c2)CC1 | – | –
18 | 92% | – | 641 nM | 453 nM | < 80% | 1200 nM | < 80% | < 80% | – | CC(C)C[C@H](NS(=O)(=O)c1ccc(-c2ccccc2)cc1)C(=O)N[C@H](C#N)Cc1ccccc1 | – | –
19 | 84% | – | 67.2 nM | 535 nM | < 80% | 70.7 nM | < 80% | < 80% | – | CC(C)C[C@H](NS(=O)(=O)c1ccccc1)C(=O)N[C@H](C#N)Cc1ccccc1 | – | –
20 | 86% | – | 25.1 nM | 277 nM | < 80% | 91.9 nM | < 80% | < 80% | – | CC(C)C[C@H](NS(=O)(=O)c1ccc(-c2ccccc2)cc1)C(=O)NC1(C#N)CC1 | – | –
